Source: ChEMBL document CHEMBL1800034, “A synthetic 7,8-dihydroxyflavone derivative promotes neurogenesis and exhibits potent antidepressant effect” (J Med Chem, 2010)
Activity calls are given as the source filed them. The rule behind the calls is not given here.

Experiments:
Mus musculus [1] = assay: Antidepressant activity in TrkB F616A knock in mouse assessed as reduction of immobility time at 5 mg/kg, po administered for 21 days by forced swim test assay in presence of TrkB F616A inhibitor 1NMPP1; format: functional, organism-based; parameters: dose 5 mg/kg
HEK293 = assay: Cytotoxicity against human HEK293 cells assessed as cell death at 50 to 50000 nM after 24 hrs by LDH assay; format: cell-based; details: hek293, 24 h, 50 µM
Mus musculus [2] = assay: Agonist activity at TrkB in C57BL/6J mouse brain assessed as AKT phosphorylation at 1 mg/kg, po after 1 to 16 hrs by immunoblotting; format: functional, organism-based; parameters: dose 1 mg/kg
Outline: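 C57BL/6J mice got a single oral dose of 1 mg/kg. Brains were collected at several time points, about 1 to 16 h after dosing. Lysates were immunoblotted for TrkB phosphorylation and for downstream Akt and MAPK phosphorylation.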

Mus musculus [3] = assay: Toxicity in C57BL/6J mouse assessed as pathological changes in muscle at 5 mg/kg, po for 3 weeks; format: organism-based, Muscle tissue; parameters: dose 5 mg/kg, route oral; details: in vivo, 504 h
Outline: (§1)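 Mice were dosed orally at 5 mg/kg for 3 weeks, with saline-treated controls. Major organs were examined for pathological changes, and a complete blood count was done.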

Mus musculus [4] = assay: Toxicity in C57BL/6J mouse assessed as pathological changes in hippocampus at 5 mg/kg, po for 3 weeks; format: organism-based; parameters: dose 5 mg/kg, route oral; details: in vivo, 504 h; outline: as §1
Mus musculus [5] = assay: Neuroprotective activity in TrkB F616A knock in mouse assessed as inhibition of kainic acid-induced caspase 3 activation in brain homogenates at 5 mg/kg, po administered 4 hrs prior to kainic acid challenge measured after 4 days by immunoblotting in presence of TrkB F616A inhibitor 1NMPP1; format: functional, organism-based; parameters: dose 5 mg/kg
Outline: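 TrkB F616A knock-in mice, 2–3 months old, were given 1NMPP1 at 25 µM in drinking water one day beforehand. They were then gavaged with compound at 5 mg/kg, followed 4 h later by kainic acid at 20 mg/kg. Brains were taken 4 days later, homogenized and ultracentrifuged. 40 µg of supernatant was immunoblotted.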

Mus musculus [6] = assay: Toxicity in C57BL/6J mouse assessed as pathological changes in intestine at 5 mg/kg, po for 3 weeks; format: organism-based; parameters: dose 5 mg/kg, route oral; details: in vivo, 504 h; outline: as §1
[7] = molecular target: BDNF/NT-3 growth factors receptor (Rattus norvegicus) (UniProt Q63604); assay: Agonist activity at TrkB in E17 rat primary cortical neurons assessed as AKT phosphorylation at S473 at 500 nM by ELISA; details: Cerebral cortex neuron
BDNF/NT-3 growth factors receptor (Rattus norvegicus), sequence (Q63604 whole entry): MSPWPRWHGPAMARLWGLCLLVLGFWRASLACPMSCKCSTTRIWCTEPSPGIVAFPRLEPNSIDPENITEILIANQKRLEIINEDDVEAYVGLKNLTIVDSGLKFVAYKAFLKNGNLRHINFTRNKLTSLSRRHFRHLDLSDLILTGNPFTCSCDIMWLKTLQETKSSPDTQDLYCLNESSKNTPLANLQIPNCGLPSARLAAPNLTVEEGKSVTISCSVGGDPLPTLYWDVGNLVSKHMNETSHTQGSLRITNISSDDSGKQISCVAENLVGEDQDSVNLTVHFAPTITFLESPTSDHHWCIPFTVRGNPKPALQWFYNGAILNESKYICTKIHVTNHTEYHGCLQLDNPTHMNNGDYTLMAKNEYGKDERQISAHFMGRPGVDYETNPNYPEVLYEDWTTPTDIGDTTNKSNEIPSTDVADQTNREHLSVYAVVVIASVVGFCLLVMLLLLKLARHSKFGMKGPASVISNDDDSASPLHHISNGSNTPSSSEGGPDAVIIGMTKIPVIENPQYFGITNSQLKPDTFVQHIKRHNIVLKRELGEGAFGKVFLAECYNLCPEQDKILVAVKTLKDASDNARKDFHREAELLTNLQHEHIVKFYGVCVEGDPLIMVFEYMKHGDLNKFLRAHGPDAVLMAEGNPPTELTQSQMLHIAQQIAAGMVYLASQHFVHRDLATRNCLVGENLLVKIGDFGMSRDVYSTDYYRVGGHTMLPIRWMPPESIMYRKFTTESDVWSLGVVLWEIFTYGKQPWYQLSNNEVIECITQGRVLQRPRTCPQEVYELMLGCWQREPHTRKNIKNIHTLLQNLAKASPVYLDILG

[8] = molecular target: BDNF/NT-3 growth factors receptor (Rattus norvegicus) (UniProt Q63604); assay: Agonist activity at TrkB in E17 rat primary rat cortical neurons assessed as AKT phosphorylation at Ser 473 at 10 to 50 nM after 15 mins by titration assay; format: functional
Outline: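 Primary cortical neurons were incubated with graded concentrations, starting at 10 nM, for 15 min. Phospho-Akt Ser473 was measured by sandwich ELISA on 20 µg of lysate. Data come from 2 replicated experiment sets, given as mean ± SEM. Comparisons used one-way ANOVA against control and Student's t-test between compounds.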

Activity [7]: Active | Activity [8]: Active
SMILES: CN(C)c1ccc(-c2cc(=O)c3ccc(O)c(O)c3o2)cc1
Activity (Mus musculus [1]): inactive | Activity (HEK293): Non-toxic | Activity (Mus musculus [2]): Active | Activity (Mus musculus [3]): Non-toxic | Activity (Mus musculus [4]): Non-toxic | inhibition (Mus musculus [5]): inactive | Activity (Mus musculus [6]): Non-toxic
